The values below come from ChEMBL document CHEMBL1133662, “Novel 3-aminomethyl- and 4-aminopiperidine analogues of 1-[2-(diphenylmethoxy)ethyl]-4-(3-phenylpropyl)piperazines: synthesis and evaluation as dopamine transporter ligands” (J Med Chem, 2000).

Test [1] deals with Monoamine transporters; serotonin & dopamine (Homo sapiens) (UniProt P31645+Q01959). As to the kind of experiment: Selectivity ratio of SERT/DAT. The class given is protein assay.
For test [2], the target named is T1, Sodium-dependent dopamine transporter (Homo sapiens, UniProt Q01959). As to the kind of experiment: Inhibition of [3H]dopamine reuptake in HEK293 cells expressing human dopamine transporter. Format: cell-based. The gist of the method:
(§1)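 Confluent HEK 293 cells expressing human SERT or DAT were scraped into PBS and used as a suspension in Krebs HEPES at 25 °C. Drug (six concentrations, triplicate) was preincubated with cells 10 min. [3H]5-HT or [3H]DA (0.020 µM final) was added for 10 min, then uptake was stopped by filtration onto polyethyleneimine-soaked GF/C filters. IC50 from three independent experiments.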

Test [3] concerns the target T1, Sodium-dependent dopamine transporter. As to the kind of experiment: Inhibition of [125I]RTI-55 binding to dopamine transporter. The gist of the method:
(§2)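 Membranes from HEK 293 cells expressing human DAT or SERT, lysed in 2 mM HEPES/1 mM EDTA, pelleted at 30000g and resuspended in 0.32 M sucrose (about 15 µg protein per assay). Incubated 90 min at room temperature in the dark, then filtered. Duplicate competition curves; IC50 converted to Ki by Cheng-Prusoff.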

The target in test [4] is T2, Sodium-dependent serotonin transporter (Homo sapiens, UniProt P31645). As to the kind of experiment: Inhibition of [3H]5-HT reuptake in HEK293 cells expressing human serotonin transporter. Format: cell-based. The gist of the method: as §1
Test [5] addresses T3, Sodium-dependent noradrenaline transporter (Homo sapiens, UniProt P23975). As to the kind of experiment: Inhibition of [3H]NE reuptake by human norepinephrine transporter expressed in HEK293 cells. The class given is cell-based.
For test [6], the target named is T2, Sodium-dependent serotonin transporter. Nature of the test: Binding affinity for serotonin transporter using [125I]RTI-55. The gist of the method: as §2
Test [7] can be described thus: Discrimination ratio of [3H]-DA reuptake/DAT binding. Format: functional.
Test [8] can be described thus: Discrimination ratio of [3H]5-HT reuptake/SERT binding. The class given is functional.
For test [9], the target named is T3, Sodium-dependent noradrenaline transporter. Nature of the test: Binding affinity at the norepinephrine transporter was measured using [125I]RTI-55 as a radioligand.
Test [10] deals with Monoamine transporters; Norepinephrine & dopamine (Homo sapiens) (UniProt Q01959+P23975). Nature of the test: Selectivity ratio of NET/DAT. Format: protein assay.

Broadly, the IC50 is the concentration at which inhibition is half-maximal. Lower therefore signals greater potency. In general, Ki refers to a dissociation constant, usually derived from enzyme kinetics or from competition with a known ligand.

T1 sequence (Q01959 whole entry): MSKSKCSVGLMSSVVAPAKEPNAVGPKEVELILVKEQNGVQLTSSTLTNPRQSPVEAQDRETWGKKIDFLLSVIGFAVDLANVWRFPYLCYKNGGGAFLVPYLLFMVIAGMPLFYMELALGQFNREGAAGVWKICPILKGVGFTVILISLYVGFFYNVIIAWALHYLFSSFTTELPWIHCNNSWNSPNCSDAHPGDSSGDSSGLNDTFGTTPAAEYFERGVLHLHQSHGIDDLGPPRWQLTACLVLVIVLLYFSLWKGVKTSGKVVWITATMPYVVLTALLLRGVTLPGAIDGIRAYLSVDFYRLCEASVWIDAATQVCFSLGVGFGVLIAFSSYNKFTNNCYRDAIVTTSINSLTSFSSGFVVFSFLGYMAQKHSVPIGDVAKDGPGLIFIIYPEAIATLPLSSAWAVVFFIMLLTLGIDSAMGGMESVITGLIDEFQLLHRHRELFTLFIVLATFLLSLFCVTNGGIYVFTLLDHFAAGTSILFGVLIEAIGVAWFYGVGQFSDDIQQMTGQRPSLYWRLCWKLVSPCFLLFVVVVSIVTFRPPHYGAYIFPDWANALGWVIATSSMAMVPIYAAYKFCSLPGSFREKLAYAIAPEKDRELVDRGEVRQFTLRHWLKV
T2 sequence (P31645 whole entry): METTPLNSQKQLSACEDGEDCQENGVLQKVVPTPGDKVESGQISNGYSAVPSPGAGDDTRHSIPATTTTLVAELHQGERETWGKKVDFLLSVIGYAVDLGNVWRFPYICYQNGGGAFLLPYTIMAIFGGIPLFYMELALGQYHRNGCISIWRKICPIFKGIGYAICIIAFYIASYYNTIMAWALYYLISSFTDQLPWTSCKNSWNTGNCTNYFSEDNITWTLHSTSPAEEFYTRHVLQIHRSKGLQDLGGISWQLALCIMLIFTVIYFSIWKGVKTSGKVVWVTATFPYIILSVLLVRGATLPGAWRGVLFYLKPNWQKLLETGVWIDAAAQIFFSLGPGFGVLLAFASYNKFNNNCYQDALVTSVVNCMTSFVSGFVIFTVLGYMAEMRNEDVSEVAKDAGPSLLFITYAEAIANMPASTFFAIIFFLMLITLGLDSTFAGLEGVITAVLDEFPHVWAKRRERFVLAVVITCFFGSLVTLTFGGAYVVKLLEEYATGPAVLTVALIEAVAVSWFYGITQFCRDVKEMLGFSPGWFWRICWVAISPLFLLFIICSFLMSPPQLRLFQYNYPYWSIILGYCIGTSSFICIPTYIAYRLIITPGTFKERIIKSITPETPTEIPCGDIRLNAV
Sequence of Monoamine transporters; serotonin & dopamine (Homo sapiens) (P31645 whole entry, looked up): as the sequence (P31645 whole entry) above
Sequence of Monoamine transporters; serotonin & dopamine (Homo sapiens) (Q01959 whole entry, looked up): as the sequence (Q01959 whole entry) above
T3 sequence (P23975 whole entry): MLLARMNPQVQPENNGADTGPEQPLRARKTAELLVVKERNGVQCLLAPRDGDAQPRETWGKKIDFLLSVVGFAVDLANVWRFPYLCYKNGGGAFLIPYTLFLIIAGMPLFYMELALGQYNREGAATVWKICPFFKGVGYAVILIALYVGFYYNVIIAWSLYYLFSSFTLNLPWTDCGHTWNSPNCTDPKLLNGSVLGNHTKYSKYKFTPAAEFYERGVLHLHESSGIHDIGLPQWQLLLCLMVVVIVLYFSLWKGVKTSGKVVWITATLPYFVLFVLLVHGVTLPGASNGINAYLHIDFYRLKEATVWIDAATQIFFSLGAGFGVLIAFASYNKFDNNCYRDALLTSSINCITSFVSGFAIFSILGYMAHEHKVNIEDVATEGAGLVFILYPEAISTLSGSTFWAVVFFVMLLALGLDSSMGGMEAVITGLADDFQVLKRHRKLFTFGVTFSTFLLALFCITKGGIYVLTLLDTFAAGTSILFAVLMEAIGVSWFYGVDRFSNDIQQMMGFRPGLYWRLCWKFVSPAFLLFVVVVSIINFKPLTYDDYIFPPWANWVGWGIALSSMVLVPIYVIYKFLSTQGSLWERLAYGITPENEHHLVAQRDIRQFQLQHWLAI
Sequence of Monoamine transporters; Norepinephrine & dopamine (Homo sapiens) (P23975 whole entry, looked up): as the sequence (P23975 whole entry) above
Sequence of Monoamine transporters; Norepinephrine & dopamine (Homo sapiens) (Q01959 whole entry, looked up): as the sequence (Q01959 whole entry) above

Regarding `c1ccc(CCCNC2CCN(CCOC(c3ccccc3)c3ccccc3)CC2)cc1`, the values for the Selectivity ratio in test [1] and in test [10] were 0.4 and 0.8, respectively. For the same molecule, the IC50 in [2] is 390 nM; in test [4], 390 nM; in test [5], 230 nM. Moreover, the Ki was 160 nM in test [3], 55 nM in test [6] and 120 nM in [9]. Besides, the Discrimination ratio in test [7] worked out at 2.5; in test [8], 7.1.

Take `Fc1ccc(CCNCC2CCCN(CCOC(c3ccccc3)c3ccccc3)C2)cc1` (configuration not stated): the Selectivity ratio in [1] came to 10.2; in test [10] it was 2.1. Further, the concentration for half-maximal inhibition (IC50) in test [2] came to 364 nM; in [4] it was 1830 nM; in [5] it was 190 nM. The Ki came out at 87 nM in test [3], 890 nM in [6] and 190 nM in test [9]. Also, the figures for the Discrimination ratio in test [7] and in [8] were 4.2 and 2.1, respectively.

Take `CN(CCc1ccc(F)cc1)CC1CCCN(CCOC(c2ccccc2)c2ccccc2)C1` (configuration not stated): the Selectivity ratio is 5.9 in test [1] and 1.3 in test [10]. Besides, the IC50 was determined as 1260 nM in test [2], 2130 nM in test [4] and 350 nM in test [5]. Moreover, the results for the Ki in test [3], in [6] and in [9] were 90 nM, 530 nM and 110 nM, respectively. Moreover, the Discrimination ratio in test [7] was 14; in [8], 4.

Regarding `CN(CCCc1ccccc1)C1CCN(CCOC(c2ccccc2)c2ccccc2)CC1`, the Selectivity ratio in [1] stood at 0.3; in [10], 0.1. Further, the concentration for half-maximal inhibition (IC50) turned out to be 210 nM in test [2], 310 nM in [4] and 180 nM in [5]. The Ki worked out at 340 nM in test [3], 87 nM in test [6] and 42 nM in [9]. Besides, the figures for the Discrimination ratio in [7] and in [8] were 0.6 and 3.6, respectively.

In the case of `Fc1ccc(CCNC2CCN(CCOC(c3ccccc3)c3ccccc3)CC2)cc1`, the Selectivity ratio was 2 in test [1] and 0.7 in test [10]. The results for the IC50 in [2], in [4] and in test [5] were 320 nM, 470 nM and 170 nM, respectively. Besides, the Ki in test [3] was 110 nM; in test [6], 220 nM; in [9], 79 nM. Besides, the figures for the Discrimination ratio in [7] and in [8] were 2.9 and 2.1, respectively.

In the case of `Fc1ccc(CCN2CCCC(CNCCOC(c3ccccc3)c3ccccc3)C2)cc1` (configuration not stated), the Selectivity ratio was found to be 3.3 in [1] and 1.5 in test [10]. Further, the IC50 was 500 nM in test [2], 1130 nM in [4] and 200 nM in test [5]. The values for the Ki in test [3], in test [6] and in test [9] were 100 nM, 350 nM and 150 nM, respectively. Further, the Discrimination ratio in test [7] worked out at 4.8; in test [8] it was 3.3.

Regarding `c1ccc(CCCNCC2CCCN(CCOC(c3ccccc3)c3ccccc3)C2)cc1` (configuration not stated), the Selectivity ratio was determined as 4.5 in test [1] and 0.6 in test [10]. Also, the figures for the IC50 in test [2], in test [4] and in [5] were 105 nM, 770 nM and 48 nM, respectively. The values for the Ki in test [3], in test [6] and in test [9] were 70 nM, 320 nM and 41 nM, respectively. The Discrimination ratio turned out to be 1.5 in [7] and 2.5 in [8].

For the molecule `c1ccc(CN2CCC(NCCOC(c3ccccc3)c3ccccc3)CC2)cc1`, the Selectivity ratio in test [1] was found to be 26; in test [10] it was 2.1. The concentration for half-maximal inhibition (IC50) stood at 270 nM in test [2], 1860 nM in test [4] and 87 nM in test [5]. Moreover, the Ki was found to be 83 nM in [3], 2160 nM in test [6] and 180 nM in test [9]. The Discrimination ratio was 3.2 in test [7] and 0.9 in test [8].

Regarding `c1ccc(CCCN2CCCC(CNCCOC(c3ccccc3)c3ccccc3)C2)cc1` (configuration not stated), the Selectivity ratio is 11.9 in test [1] and 1.3 in [10]. For the same molecule, the IC50 was 150 nM in test [2], 820 nM in [4] and 97 nM in [5]. Also, the Ki in test [3] was 18 nM; in [6] it was 210 nM; in [9], 23 nM. Further, the Discrimination ratio was found to be 8.1 in test [7] and 3.8 in test [8].

In [5], `c1ccc(CCCN2CCN(CCOC(c3ccccc3)c3ccccc3)CC2)cc1` gave an IC50 of 165 nM. In test [9], this molecule registered a Ki of 630 nM.

For the molecule `CN(CCOC(c1ccccc1)c1ccccc1)C1CCN(CCCc2ccccc2)CC1`, the Selectivity ratio in [1] was 47.3; in test [10], 1. Besides, the IC50 in test [2] was 330 nM; in test [4], 1910 nM; in [5] it was 200 nM. For the same molecule, the inhibitory constant (Ki) is 30 nM in test [3], 1400 nM in test [6] and 29 nM in [9]. In addition, the Discrimination ratio in test [7] is 11.1; in test [8], 0.9.
